# Measurements taken from ChEMBL document CHEMBL2346661, “Improved guanide compounds which bind the CXCR4 co-receptor and inhibit HIV-1 infection” (Bioorg Med Chem Lett, 2013).
# The source made the active and inactive calls. The rule behind the calls is not given here.
# Key:
# [1] = target: T1, C-X-C chemokine receptor type 4 (Homo sapiens, UniProt P61073); test: Inhibition of T-140 binding to CXCR4 (unknown origin) expressed in dog Cf2Th cells incubated for 30 mins prior to T-140 addition measured after 30 mins by fluorescence assay; type: cell-based
# MDA-MB-231 = test: Cytotoxicity against human MDA-MB-231 cells expressing CXCR4 after 48 to 72 hrs by MTS assay; type: cell-based
# Summary of the method: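 MDA-MB-231 breast cancer cells (CXCR4-expressing) exposed to compound for 48 to 72 h; viability by MTS dye reduction (CellTiter 96 Aqueous non-radioactive proliferation assay), run per manufacturer's protocol.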
# [2] = test system: Human immunodeficiency virus 1; test: Antiviral activity against R5 tropic HIV1 infected in human TZM-bl cells; type: functional, organism-based
# [3] = target: T1, C-X-C chemokine receptor type 4; test: Inhibition of anti-CXCR4 mAb-44716 binding to CXCR4 in human H9 cells at 1 uM incubated for 20 mins prior to mAbs-44716 addition measured after 1 hr by flow cytometric analysis; type: cell-based
# Summary of the method: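 H9 cells held 20 min at 4°C with […] compound in PBS/BSA/azide. Anti-CXCR4 mAb 44716 or an isotype control (anti-ricin RAC18) then added to 1 μg/ml for 1 h at 4°C. Washed, stained with Alexa 488 anti-mouse IgG for 1 h at 4°C, then fixed in 2% paraformaldehyde. Flow cytometry on 10,000 events; % inhibition from median fluorescence intensity.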
# [4] = target: T1, C-X-C chemokine receptor type 4; test: Inhibition of anti-CXCR4 mAb-12G5 binding to CXCR4 in human H9 cells at 0.1 to 10 uM incubated for 20 mins prior to mAbs-12G5 addition measured after 1 hr by flow cytometric analysis; type: cell-based
# Summary of the method: (§1)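 H9 cells or primary PHA-induced T-cell blasts pre-incubated 20 min at 4°C with a range of compound concentrations in PBS/1% BSA/0.01% sodium azide. mAb 12G5 (anti-CXCR4) or Sim.2 (anti-CD4) then added to 1 μg/ml for 1 h at 4°C. Detection with Alexa Fluor 488 goat anti-mouse IgG at 2 μg/ml for 1 h, then 2% paraformaldehyde fixation. Flow cytometry on 10,000 events; % inhibition from median fluorescence intensity against no-drug and no-Ab controls.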
# [5] = target: T1, C-X-C chemokine receptor type 4; test: Inhibition of anti-CXCR4 mAb-12G5 binding to CXCR4 in PHA-induced human T cells at 0.1 to 10 uM incubated for 20 mins prior to mAbs-12G5 addition measured after 1 hr by flow cytometric analysis; type: cell-based; settings: T-cell; summary of the method: as §1
# [6] = Cytotoxicity against PHA-induced human T cells up to 4 uM after 72 hrs by MTS assay; type: cell-based; settings: t-cell
# Summary of the method: (§2)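 Cultures of TZM-bl, H9, or PHA blasts exposed to compound at concentrations up to 4 μM; MTS dye reduction measured at 72 h.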
# [7] = test system: Human immunodeficiency virus 1; test: Antiviral activity against X4 tropic HIV1 isolate 92-HT-599 infected in human TZM-bl cells assessed as neutralization of viral infectivity at 50 to 100 nM incubated 1 hr prior to viral infection measured after 72 hrs by luciferase reporter gene assay; type: functional, organism-based
# [8] = target: T1, C-X-C chemokine receptor type 4; test: Inhibition of anti-CXCR4 mAb-44716 binding to CXCR4 in human H9 cells at 3 uM incubated for 20 mins prior to mAbs-44716 addition measured after 1 hr by flow cytometric analysis; type: cell-based
# Summary of the method: (§3)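 H9 cells pre-incubated at 4°C with […] compound in PBS/BSA/azide, then stained with anti-CXCR4 mAb 12G5, 44708, 44716 or 44717 at 1 μg/ml for 1 h. Detection with Alexa 488 anti-mouse IgG, then 2% paraformaldehyde fixation. Flow cytometry on 10,000 events; % inhibition from median fluorescence intensity.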
# [9] = target: T1, C-X-C chemokine receptor type 4; test: Inhibition of anti-CXCR4 mAb-44708 binding to CXCR4 in human H9 cells at 3 uM incubated for 20 mins prior to mAb-44708 addition measured after 1 hr by flow cytometric analysis; type: cell-based; summary of the method: as §3
# [10] = target: T1, C-X-C chemokine receptor type 4; test: Inhibition of anti-CXCR4 mAb-12G5 binding to CXCR4 in human H9 cells at 3 uM incubated for 20 mins prior to mAbs-12G5 addition measured after 1 hr by flow cytometric analysis; type: cell-based; summary of the method: as §3
# [11] = target: T-cell surface glycoprotein CD4 (Homo sapiens) (UniProt P01730); test: Inhibition of anti-CD4 mAb sim-2 binding to CD4 in human H9 cells at 0.1 to 10 uM incubated for 20 mins prior to mAb sim-2 addition measured after 1 hr by flow cytometric analysis; type: cell-based; summary of the method: as §1
# [12] = test system: Human immunodeficiency virus 1; test: Antiviral activity against X4 tropic HIV1 isolate 92-UG-029 infected in human TZM-bl cells assessed as neutralization of viral infectivity at 50 to 100 nM incubated 1 hr prior to viral infection measured after 72 hrs by luciferase reporter gene assay; type: functional, organism-based
# [13] = test system: Human immunodeficiency virus 1; test: Antiviral activity against X4 tropic HIV1 NL4-3 infected in human TZM-bl cells assessed as neutralization of viral infectivity at 50 to 100 nM incubated 1 hr prior to viral infection measured after 72 hrs by luciferase reporter gene assay; type: functional, organism-based
# [14] = test system: Human immunodeficiency virus 1; test: Antiviral activity against X4 tropic HIV1 BZ-167 infected in human TZM-bl cells assessed as neutralization of viral infectivity at 50 to 100 nM incubated 1 hr prior to viral infection measured after 72 hrs by luciferase reporter gene assay; type: functional, organism-based
# [15] = Cytotoxicity against human TZM-bl cells up to 4 uM after 72 hrs by MTS assay; type: cell-based; summary of the method: as §2
# H9 = test: Cytotoxicity against human H9 cells up to 4 uM after 72 hrs by MTS assay; type: cell-based; settings: h9, 72 h; summary of the method: as §2
# [16] = target: T-cell surface glycoprotein CD4 (Homo sapiens) (UniProt P01730); test: Inhibition of anti-CD4 mAb sim-2 binding to CD4 in PHA-induced human T cells at 0.1 to 10 uM incubated for 20 mins prior to mAb sim-2 addition measured after 1 hr by flow cytometric analysis; type: cell-based; summary of the method: as §1
# [17] = target: T1, C-X-C chemokine receptor type 4; test: Inhibition of anti-CXCR4 mAb-44717 binding to CXCR4 in human H9 cells at 3 uM incubated for 20 mins prior to mAb-44717 addition measured after 1 hr by flow cytometric analysis; type: cell-based; summary of the method: as §3
# T1 sequence (P61073 whole entry): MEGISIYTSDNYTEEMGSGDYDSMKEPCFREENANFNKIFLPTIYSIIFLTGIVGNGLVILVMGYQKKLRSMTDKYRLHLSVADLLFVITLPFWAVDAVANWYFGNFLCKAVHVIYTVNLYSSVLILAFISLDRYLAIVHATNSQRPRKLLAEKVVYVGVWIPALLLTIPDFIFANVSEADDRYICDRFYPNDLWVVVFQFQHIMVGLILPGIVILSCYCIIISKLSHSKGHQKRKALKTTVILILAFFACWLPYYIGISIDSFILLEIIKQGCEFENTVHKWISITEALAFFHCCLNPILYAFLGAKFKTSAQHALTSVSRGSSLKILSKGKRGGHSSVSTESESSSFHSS
smiles,measurement,setting,value
NC(=NCCCCN(CCCN=C(N)Nc1cccc2ccccc12)C(N)=Nc1cccc2ccccc12)Nc1cccc2ccccc12,IC50,[1],0.11 µM
N=C(NCCCN(CCCCN(CCCNC(=N)Nc1ccc2ccccc2c1)C(=N)Nc1ccc2ccccc2c1)C(=N)Nc1ccc2ccccc2c1)Nc1ccc2ccccc2c1,CC50,MDA-MB-231,20 µM
same,IC50,[1],0.3 µM
N=C(NCCCCN(CCCNC(=N)Nc1ccc2ccccc2c1)C(=N)Nc1ccc2ccccc2c1)Nc1ccc2ccccc2c1,IC50,[1],0.19 µM
N=C(Nc1ccccc1)N(CCCCN=C(N)Nc1ccccc1)CCCN=C(N)Nc1ccccc1,CC50,MDA-MB-231,510 µM
same,IC50,[1],0.28 µM
N=C(NCCCNCCCCN(CCCNC(=N)Nc1cccc2ccccc12)C(=N)Nc1cccc2ccccc12)Nc1cccc2ccccc12,Activity,[2],inactive
same,inhibition,[3],Active
same,inhibition,[4],Active
same,CC50,MDA-MB-231,18 µM
same,inhibition,[5],Active
same,Activity,[6],Non-toxic
same,Activity,[7],Active
same,inhibition,[8],Active
same,inhibition,[9],Active
same,inhibition,[10],Active
same,inhibition,[11],inactive
same,Activity,[12],Active
same,Activity,[13],Active
same,Activity,[14],Active
same,Activity,[15],Non-toxic
same,Activity,H9,Non-toxic
same,inhibition,[16],inactive
same,IC50,[1],0.04 µM
same,inhibition,[17],Active
N=C(NCCCN(CCCCN(CCCNC(=N)Nc1cccc2ccccc12)C(=N)Nc1cccc2ccccc12)C(=N)Nc1cccc2ccccc12)Nc1cccc2ccccc12,CC50,MDA-MB-231,7.3 µM
same,IC50,[1],0.38 µM
N=C(NCCCNCCCCN(CCCNC(=N)Nc1ccc2ccccc2c1)C(=N)Nc1ccc2ccccc2c1)Nc1ccc2ccccc2c1,Activity,[2],inactive
same,inhibition,[3],Active
N=C(NCCCNCCCCNCCCNC(=N)Nc1cccc2ccccc12)Nc1cccc2ccccc12,inhibition,[3],Active
same,CC50,MDA-MB-231,300 µM
same,IC50,[1],0.18 µM
N=C(NCCCCNCCCNC(=N)Nc1cccc2ccccc12)Nc1cccc2ccccc12,CC50,MDA-MB-231,120 µM
same,IC50,[1],0.22 µM
NCCCNCCCCNCCCN,inhibition,[4],inactive
same,inhibition,[5],inactive
same,inhibition,[8],inactive
same,inhibition,[9],inactive
same,inhibition,[10],inactive
same,inhibition,[17],inactive
N=C(Nc1ccccc1)N(CCCCN(CCCN=C(N)Nc1ccccc1)C(N)=Nc1ccccc1)CCCNC(N)=Nc1ccccc1,CC50,MDA-MB-231,> 100 µM
same,IC50,[1],0.51 µM
NC(=NCCCCNCCCN=C(N)Nc1ccc2ccccc2c1)Nc1ccc2ccccc2c1,CC50,MDA-MB-231,76 µM
same,IC50,[1],0.062 µM
NC(=NCCCNCCCCN(CCCN=C(N)Nc1ccc2ccccc2c1)C(N)=Nc1ccc2ccccc2c1)Nc1ccc2ccccc2c1,CC50,MDA-MB-231,15 µM
same,IC50,[1],0.093 µM
N=C(NCCCCNCCCNC(=N)Nc1ccc2ccccc2c1)Nc1ccc2ccccc2c1,Activity,[2],inactive
N=C(NCCCNCCCCNCCCNC(=N)Nc1ccc2ccccc2c1)Nc1ccc2ccccc2c1,Activity,[2],inactive
same,inhibition,[3],Active
same,CC50,MDA-MB-231,17 µM
same,IC50,[1],0.11 µM
N=C(NCCCCNCCCNC(=N)Nc1ccccc1)Nc1ccccc1,CC50,MDA-MB-231,> 1000 µM
same,IC50,[1],0.26 µM
